The record followed here is ChEMBL document CHEMBL4004863, “Design, synthesis, biological evaluation and X-ray structural studies of potent human dihydroorotate dehydrogenase inhibitors based on hydroxylated azole scaffolds” (Eur J Med Chem, 2017).

Data set [1] deals with Jurkat. As to the kind of experiment: Cytotoxicity against human Jurkat T cells assessed as compound concentration required to induce up to 30% cell death after 72 hrs by CellTox green assay.
In data set [2] the test system is Jurkat. In words: Antiproliferative activity against human Jurkat T cells assessed as DNA content after 72 hrs by Hoechst 33258 dye based fluorometric method. The data set is classed as functional, cell-based. In a few lines:
(§1)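 Jurkat T cells grown in X-VIVO 15 with 10% FBS and antibiotic-antimycotic at 37 °C, 5% CO2, passages 5–10, mycoplasma-free, STR-authenticated. IC50 came from nonlinear regression, mean ± SE of three experiments. Uridine, where added, was at 100 μM.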

Data set [3] is described as follows: Stability in human Jurkat cells assessed as parent compound remaining at 100 uM after 72 hrs by HPLC-UV method. The following applies: read-out: Stability. The data set is classed as ADME, cell-based.
A short description of data set [4]: Solubility in pH 7.4 PBS buffer at 1 mg after 24 hrs by HPLC-UV method. The data set is classed as physicochemical.
Data set [5] relates to Jurkat. In words: Antiproliferative activity against human Jurkat T cells assessed as DNA content up to 100 uM after 72 hrs in presence of exogenous uridine by Hoechst 33258 dye based fluorometric method. The data set is classed as functional, cell-based. In a few lines: as §1
For data set [6], the system named is PBMC. As to the kind of experiment: Immunosuppressive activity against human PBMC assessed as inhibition of PHA-stimulated cell proliferation preincubated for 2 hrs followed by PHA stimulation for 72 hrs by BrdU incorporation assay. The data set is classed as functional, cell-based. Background: Incorporation of labelled thymidine or its analogues reports DNA synthesis.

Data set [7] can be described thus: Selectivity index, ratio of compound concentration required to induce up to 30% cell death in human Jurkat T cells to IC50 for antiproliferative activity against human Jurkat T cells. In kind it is functional. The method, boiled down:
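Ratio of two Jurkat T-cell readouts, both after 72 h compound or DMSO exposure of 5×10^3 cells/well. The numerator is the concentration causing ≥30% cytotoxicity by CellTox green (0.001–100 μM). Cells were grown in X-VIVO 15 with 10% FBS; three independent experiments.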

For data set [8], the system named is Jurkat. As to the kind of experiment: Antiproliferative activity against human Jurkat T cells assessed as DNA content up to 200 uM after 72 hrs in presence of exogenous uridine by Hoechst 33258 dye based fluorometric method. The data set is classed as functional, cell-based. The method, boiled down:
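Jurkat T cells grown in X-VIVO 15 with 10% FBS and antibiotic-antimycotic at 37 °C, 5% CO2, passages 5–10, mycoplasma-free, STR-authenticated. 5×10^3 cells were exposed to 0.001–200 μM compound or DMSO vehicle for 72 h, lysed in 0.02% SDS/SSC, and stained with Hoechst 33258 (ex 355/em 460 nm). IC50 came from nonlinear regression, mean ± SE of three experiments. Uridine, where added, was at 100 μM.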

Data set [9] can be described thus: Solubility in pH 7.4 PBS buffer with 1% DMSO at 1 mg after 24 hrs by HPLC-UV method. The data set is classed as physicochemical.
Data set [10] is described as follows: Solubility in human Jurkat cell growing medium with 1% DMSO at 1 mg after 24 hrs by HPLC-UV method. In kind it is physicochemical.

≈ marks a conversion by molar mass, not a printed value. Calls of active or inactive are those of the source. The rule behind the calls is not given here.

As usually defined, the IC50 is the concentration at which inhibition is half-maximal. With `O=C(Nc1c(F)c(F)c(-c2ccccc2)c(F)c1F)c1no[nH]c1=O`, the Activity in data set [1] was more than 100 µM. The IC50 in [2] was determined as 59.7 µM.

For orientation: solubility means the concentration that dissolves in the medium under given conditions. As to `Cn1nnc(O)c1C(=O)Nc1c(F)c(F)c(-c2ccccc2)c(F)c1F`, in [1], the Activity worked out at 8.3 µM. For the same molecule, the IC50 in data set [2] was 5.82 µM. Further, the remaining at 72 h, 100 µM in data set [3] worked out at 99%. For the same molecule, the solubility at 24 h in data set [4] came out at 48 µM (≈ 17.6 µg/mL).

`Cn1nc(O)c(C(=O)Nc2ccc(-c3ccccc3)cc2F)n1`: the Activity in data set [1] was found to be 56.8 µM. Also, the IC50 in data set [2] amounted to 35.7 µM.

As for `Cc1c(-c2ccc(-c3ccccc3F)cc2)nc2ccc(F)cc2c1C(=O)O` [BREQUINAR], in [1], the Activity worked out at 45 µM. Also, in data set [5], the result was inactive. Further, the 50% inhibitory concentration (IC50) in [6] came to 4.3 µM; in data set [2], 0.93 µM. For the same molecule, in data set [3], the remaining at 72 h, 100 µM is 98%. The solubility at 24 h in data set [4] worked out at 359 µM (≈ 135 µg/mL).

Turning to `Cn1nc(O)c(C(=O)Nc2c(F)cc(-c3ccccc3)cc2F)n1`, the Activity in data set [1] was 49.3 µM. The IC50 in data set [2] was found to be 13.3 µM.

On to `O=C(Nc1c(F)c(F)c(-c2ccccc2)c(F)c1F)c1nsnc1O`, for which the Activity in data set [1] was found to be 78 µM. In addition, the result in [5] was inactive. The IC50 in [6] stood at 6.2 µM; in [2], 1.04 µM. Also, in data set [7], the “Selectivity Index” value was 70. In [3], the remaining at 72 h, 100 µM is 80%. The molecule further displayed a solubility at 24 h in [4] of 1690 µM (≈ 626 µg/mL).

Take `O=C(Nc1c(F)c(F)c(-c2cccc(OC(F)(F)F)c2)c(F)c1F)c1nsnc1O`: the Activity in [1] came out at 5.2 µM. Moreover, the IC50 in data set [2] worked out at 2.5 µM.

Consider `O=C(Nc1c(F)c(F)c(-c2cccc(OC(F)(F)F)c2)c(F)c1F)c1no[nH]c1=O`, for which the Activity in [1] is more than 100 µM. The IC50 in data set [2] is 68.3 µM.

Consider `O=C(Nc1c(F)c(F)c(-c2ccccc2)c(F)c1F)c1nn(CC2CC2)nc1O`, for which the Activity in data set [1] was determined as 11 µM. Also, the IC50 in [2] turned out to be 7.13 µM.

`C/C(O)=C(\C#N)C(=O)Nc1ccc(C(F)(F)F)cc1` [TERIFLUNOMIDE]: in data set [1], the Activity was 53 µM. Besides, the 50% inhibitory concentration (IC50) in data set [6] is 54.3 µM. In addition, the remaining at 72 h, 100 µM in data set [3] came to 101%. In [8], the outcome was inactive.

Turning to `O=C(Nc1c(F)c(F)c(-c2ccccc2)c(F)c1F)c1c(O)nnn1CC1CC1`, the Activity in data set [1] stood at 6 µM. Also, the IC50 in data set [2] amounted to 3.22 µM.

Turning to `Cc1c(C(=O)Nc2c(F)c(F)c(-c3ccccc3)c(F)c2F)c(O)nn1C`, the Activity in data set [1] was determined as 82 µM. Further, the solubility at 24 h in data set [9] is 7 µM (≈ 2.66 µg/mL); in [4], less than 0.1 µM; in data set [10], more than 100 µM. Also, the result in [5] was inactive. Moreover, the figures for the IC50 in [6] and in data set [2] were 10.7 µM and 2.22 µM, respectively. The “Selectivity Index” value in data set [7] stood at 70. Also, the remaining at 72 h, 100 µM in data set [3] is 94%.
